Columns and labels:
Plasmodium falciparum [1] = experiment: Antimalarial activity against chloroquine-resistant Plasmodium falciparum VS/1 infected in human A positive erythrocytes assessed as inhibition of [G-3H]-hypoxanthine uptake after 24 hrs by liquid scintillation counting; assay type: functional; settings: VS/1, 24 h
Plasmodium falciparum [2] = experiment: Antimalarial activity against chloroquine-resistant Plasmodium falciparum TM6 infected in human A positive erythrocytes assessed as inhibition of [G-3H]-hypoxanthine uptake after 24 hrs by liquid scintillation counting; assay type: functional, organism-based; settings: TM6, 24 h
Plasmodium falciparum [3] = experiment: Antimalarial activity against chloroquine-resistant Plasmodium falciparum K1 infected in human A positive erythrocytes assessed as inhibition of [G-3H]-hypoxanthine uptake after 24 hrs by liquid scintillation counting; assay type: functional, organism-based; settings: K1, 24 h
Plasmodium falciparum [4] = experiment: Antimalarial activity against Plasmodium falciparum TM4 infected in human A positive erythrocytes assessed as inhibition of [G-3H]-hypoxanthine uptake after 24 hrs by liquid scintillation counting; assay type: functional, organism-based; settings: TM4, 24 h
Plasmodium falciparum [5] = experiment: Antimalarial activity against Plasmodium falciparum Dd2 infected in human A positive erythrocytes assessed as inhibition of [G-3H]-hypoxanthine uptake after 24 hrs by liquid scintillation counting; assay type: functional, organism-based; settings: Dd2, 24 h
Plasmodium falciparum [6] = experiment: Antimalarial activity against Plasmodium falciparum PH3 infected in human A positive erythrocytes assessed as inhibition of [G-3H]-hypoxanthine uptake after 24 hrs by liquid scintillation counting; assay type: functional, organism-based; settings: PH3, 24 h
Plasmodium falciparum [7] = experiment: Antimalarial activity against chloroquine-sensitive Plasmodium falciparum 3D7 infected in human A positive erythrocytes assessed as inhibition of [G-3H]-hypoxanthine uptake after 24 hrs by liquid scintillation counting; assay type: functional, organism-based; settings: 3D7, 24 h
[8] = Therapeutic index, ratio of MTD for Sprague-Dawley rat to MCD for blood stage of Plasmodium berghei NK65; settings: read-out: TI
How it was run: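 MCD (minimum clearance dose) comes from rodents infected with blood-stage P. berghei NK65, dosed orally except artesunate, which was given iv. MTD (maximum tolerated dose) comes from Sprague–Dawley rats. Both are in mg/kg. Therapeutic index is MTD divided by MCD.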

Plasmodium berghei [9] = experiment: Antimalarial activity against blood stage of Plasmodium berghei NK65 infected in po dosed rat assessed as minimum curative dose; assay type: functional
How it was run: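 Rodents infected with blood-stage Plasmodium berghei NK65 were dosed by the route given in each line. Read-out was the minimum clearance dose (MCD), the lowest dose clearing parasites, reported in mg/kg. Method follows earlier reports.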

Plasmodium berghei [10] = experiment: Antimalarial activity against blood stage of Plasmodium berghei NK65 infected in po dosed rat assessed as inhibition of parasite growth; assay type: functional
How it was run: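 Blood-stage Plasmodium berghei NK65 infection in rodents. Compounds were given by the route stated in each line. ED50 is the dose in mg/kg giving 50% parasite growth inhibition relative to the untreated blank control. Procedure follows earlier reports.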

[11] = Acute toxicity in po dosed Sprague-Dawley rat assessed as maximum tolerated dose; assay type: organism-based; settings: in vivo
Rattus norvegicus = organism: Rattus norvegicus; experiment: Ratio of compound MTD to febrifugine MTD in Sprague-Dawley rat; assay type: ADME, organism-based; settings: in vivo
Plasmodium falciparum [12] = experiment: Antimalarial activity against chloroquine-resistant Plasmodium falciparum FVO infected in Aotus monkey assessed as cure rate at 16 mg/kg, po qd for 3 days; assay type: functional
How it was run: (§1)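 Aotus monkeys carrying chloroquine-resistant P. falciparum FVO were dosed orally once daily for 3 days at 2, 4, 8 or 16 mg/kg/day. Dosing began the day after parasitemia reached approximately 5,000 organisms per mm³. Cure means parasitemia cleared with no recrudescence. Cure rate is animals cured over total tested.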

Plasmodium falciparum [13] = experiment: Antimalarial activity against chloroquine-resistant Plasmodium falciparum FVO infected in Aotus monkey assessed as cure rate at 2 mg/kg, po qd for 3 days; assay type: functional; how it was run: as §1
Plasmodium falciparum [14] = experiment: Antimalarial activity against chloroquine-resistant Plasmodium falciparum FVO infected in Aotus monkey assessed as cure rate at 4 mg/kg, po qd for 3 days; assay type: functional; how it was run: as §1
Plasmodium falciparum [15] = experiment: Antimalarial activity against chloroquine-resistant Plasmodium falciparum FVO infected in Aotus monkey assessed as cure rate at 8 mg/kg, po qd for 3 days; assay type: functional; how it was run: as §1

Structure (SMILES)	IC50 (Plasmodium falciparum [1])	IC50 (Plasmodium falciparum [2])	IC50 (Plasmodium falciparum [3])	IC50 (Plasmodium falciparum [4])	IC50 (Plasmodium falciparum [5])	IC50 (Plasmodium falciparum [6])	IC50 (Plasmodium falciparum [7])	selectivity ratio [8]	MCD (Plasmodium berghei [9])	ED50 (Plasmodium berghei [10])	MTD [11]	Ratio (Rattus norvegicus)	Activity (Plasmodium falciparum [12])	Activity (Plasmodium falciparum [13])	Activity (Plasmodium falciparum [14])	Activity (Plasmodium falciparum [15])
CCN(CC)Cc1cc(Nc2ccnc3cc(Cl)ccc23)ccc1O	8.7 nM	7.5 nM	21.2 nM	15.2 nM	9.1 nM	15.9 nM	4.9 nM	–	–	–	–	–	–	–	–	–
O=C(Cn1cnc2ccccc2c1=O)[C@H]1NCC[C@@H]1O	5.6 nM	3.1 nM	3.9 nM	7.9 nM	4.5 nM	1.4 nM	2.8 nM	10	9.9 mg/kg	1.7 mg/kg	100 mg/kg	–	–	–	–	–
O=C(Cn1cnc2cccnc2c1=O)[C@H]1NCC[C@@H]1O	3.6 nM	2.1 nM	3.1 nM	4.1 nM	2.3 nM	1.1 nM	1.8 nM	63	7.1 mg/kg	1.2 mg/kg	450 mg/kg	> 10	–	–	–	–
O=C(Cn1cnc2ccncc2c1=O)[C@H]1NCC[C@@H]1O	4.1 nM	3.4 nM	2.8 nM	3 nM	2.2 nM	1 nM	1.4 nM	47	7.5 mg/kg	1 mg/kg	350 mg/kg	> 10	–	–	–	–
O=C(Cn1cnc2cccc(F)c2c1=O)[C@H]1NCC[C@@H]1O	5.3 nM	3.9 nM	5.9 nM	6.2 nM	8.1 nM	2.5 nM	5.7 nM	63	6.3 mg/kg	1.1 mg/kg	400 mg/kg	> 10	–	–	–	–
O=C(Cn1cnc2cccc(C(F)(F)F)c2c1=O)[C@H]1NCC[C@@H]1O	11.2 nM	2.5 nM	4.7 nM	7.4 nM	6.3 nM	3.2 nM	2.7 nM	60	6.7 mg/kg	0.95 mg/kg	400 mg/kg	> 10	–	–	–	–
O=C(Cn1cnc2cccnc2c1=O)[C@H]1NCC[C@@H]1OCc1ccccc1	0.13 nM	0.08 nM	0.24 nM	0.33 nM	0.17 nM	0.2 nM	0.21 nM	147	1.7 mg/kg	0.19 mg/kg	250 mg/kg	–	100%	25%	71%	80%
CCO[C@H]1CCN[C@@H]1C(=O)Cn1cnc2cccc(F)c2c1=O	0.25 nM	0.17 nM	0.24 nM	0.22 nM	0.26 nM	0.18 nM	0.21 nM	132	1.9 mg/kg	0.31 mg/kg	250 mg/kg	–	100%	50%	67%	100%
